From ChEMBL document CHEMBL1126705, “16 beta-([18F]fluoro)estrogens: systematic investigation of a new series of fluorine-18-labeled estrogens as potential imaging agents for estrogen-receptor-positive breast tumors” (J Med Chem, 1993)

How the values were obtained:
[1] = system: Rattus norvegicus; assay: Tested in vivo for the biodistribution in rat fat at 1 hour after intravenous dose of 50 microCi of the drug and 15 ug of estradiol; assay type: ADME, organism-based, Adipose tissue
[2] = system: Rattus norvegicus; assay: Tested in vivo for the biodistribution in rat uterus/muscle at 1 hour after intravenous dose of 50 microCi of the drug and 15 ug of estradiol; assay type: ADME, organism-based, Muscle tissue
How it was run: (§1)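 Female Sprague-Dawley rats, 25 days old (~40–53 g), ether-anesthetized, given the 18F-labeled estrogen iv via femoral vein in 10% ethanol saline. […] Others were sacrificed by decapitation at 1 or 3 h. Blood and organs were excised, weighed and gamma counted as % injected dose/g, mean ± SD, typically n = 5 (4–6).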

[3] = system: Rattus norvegicus; assay: Tested in vivo for the biodistribution in blood of female rat after 3 hours following an intravenous dose of 50 microCi of drug in 10%ethanol saline; assay type: ADME, organism-based
How it was run: (§2)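 Ether-anesthetized 25-day-old female Sprague-Dawley rats (~40–53 g) got the [18F] tracer in 10% ethanol saline via femoral vein. Rats were decapitated at 1 or 3 h, and blood and organs were weighed and gamma-counted. Values are % injected dose/g as mean ± SD, n = 5 per time point.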

[4] = biological target: T1, Estrogen receptor (Rattus norvegicus) (UniProt P06211+Q62986)
[5] = system: Rattus norvegicus; assay: Tested in vivo for the biodistribution in rat ovaries after 3 hours following an intravenous dose of 50 microCi of drug in 10%ethanol saline; assay type: ADME, organism-based, Female gonad
How it was run: (§3)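 Immature (25-day-old) female Sprague-Dawley rats, ether-anesthetized, given the fluorine-18-labeled estrogen by femoral vein injection in 10% ethanol saline. […] Other groups were killed by decapitation at 1 or 3 h. Blood and organs were weighed and gamma-counted. Data are % injected dose/g, mean ± SD, typically n = 5 per group.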

[6] = system: Rattus norvegicus; assay: Tested in vivo for the biodistribution in rat kidney after 3 hours following an intravenous dose of 50 microCi of drug in 10%ethanol saline; assay type: ADME, organism-based; how it was run: as §2
[7] = system: Rattus norvegicus; assay: Tested in vivo for the biodistribution in blood of female rat at 1 hour after intravenous dose of 50 microCi of the drug and 15 u g of estradiol; assay type: ADME, organism-based
[8] = biological target: T2, Alpha-fetoprotein (Rattus norvegicus) (UniProt P02773); assay: Relative binding affinity for Alphafetoprotein
T2 sequence (whole entry): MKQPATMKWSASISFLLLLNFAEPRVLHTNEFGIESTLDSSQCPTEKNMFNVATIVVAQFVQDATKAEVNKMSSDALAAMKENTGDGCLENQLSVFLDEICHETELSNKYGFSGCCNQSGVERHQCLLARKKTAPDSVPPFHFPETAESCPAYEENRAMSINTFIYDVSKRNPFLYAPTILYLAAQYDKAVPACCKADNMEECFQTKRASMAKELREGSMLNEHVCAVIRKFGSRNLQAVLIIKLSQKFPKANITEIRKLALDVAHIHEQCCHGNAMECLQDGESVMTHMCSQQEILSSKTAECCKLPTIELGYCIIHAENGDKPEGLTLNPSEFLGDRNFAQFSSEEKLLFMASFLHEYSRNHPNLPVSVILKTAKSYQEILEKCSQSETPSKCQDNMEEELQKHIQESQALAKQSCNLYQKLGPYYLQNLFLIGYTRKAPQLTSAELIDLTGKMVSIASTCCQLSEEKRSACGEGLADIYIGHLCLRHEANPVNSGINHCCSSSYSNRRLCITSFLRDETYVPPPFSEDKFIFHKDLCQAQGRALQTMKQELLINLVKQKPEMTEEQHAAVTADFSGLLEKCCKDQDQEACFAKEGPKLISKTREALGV

[9] = system: Rattus norvegicus; assay: Tested in vivo for the biodistribution in rat uterus/blood at 1 hour after intravenous dose of 50 microCi of the drug and 15 ug of estradiol; assay type: ADME, organism-based; how it was run: as §1
[10] = system: Rattus norvegicus; assay: Tested in vivo for the biodistribution in rat uterus/muscle at 1 hour after intravenous dose of 50 microCi of drug in 10%ethanol saline; assay type: ADME, organism-based, Muscle tissue; how it was run: as §1
[11] = system: Rattus norvegicus; assay: Tested in vivo for the biodistribution in rat uterus at 1 hour after intravenous dose of 50 microCi of the drug and 15 ug of estradiol; assay type: ADME, organism-based; how it was run: as §1
[12] = system: Rattus norvegicus; assay: Tested in vivo for the biodistribution in blood of female rat at 1 hour after intravenous dose of 50 microCi of drug in 10%ethanol saline; assay type: ADME, organism-based; how it was run: as §2
[13] = system: Rattus norvegicus; assay: Tested in vivo for the biodistribution in rat fat at 1 hour after intravenous dose of 50 microCi of drug in 10%ethanol saline; assay type: ADME, organism-based, Adipose tissue; how it was run: as §2
[14] = system: Rattus norvegicus; assay: Tested in vivo for the biodistribution in rat ovaries at 1 hour after intravenous dose of 50 microCi of drug in 10%ethanol saline; assay type: ADME, organism-based, Female gonad; how it was run: as §3
[15] = system: Rattus norvegicus; assay: Tested in vivo for the biodistribution in rat kidney at 1 hour after intravenous dose of 50 microCi of the drug and 15 u g of estradiol; assay type: ADME, organism-based; how it was run: as §3
[16] = Partition coefficient (logP); assay type: physicochemical; conditions: octanol/water
How it was run: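 Octanol/water log P estimated from log k'w measured by reversed-phase HPLC (Minick method) on a C8 silica column.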

[17] = system: Rattus norvegicus; assay: Tested in vivo for the biodistribution in rat thymus after 3 hours following an intravenous dose of 50 microCi of drug in 10%ethanol saline; assay type: ADME, organism-based; how it was run: as §3
[18] = system: Rattus norvegicus; assay: Tested in vivo for the biodistribution in rat uterus/blood at 1 hour after intravenous dose of 50 microCi of drug in 10%ethanol saline; assay type: ADME, organism-based; how it was run: as §1
[19] = system: Rattus norvegicus; assay: Tested in vivo for the biodistribution in rat liver after 3 hours following an intravenous dose of 50 microCi of drug in 10%ethanol saline; assay type: ADME, organism-based; how it was run: as §3
[20] = system: Rattus norvegicus; assay: Tested in vivo for the biodistribution in rat thymus at 1 hour after intravenous dose of 50 microCi of drug in 10%ethanol saline; assay type: ADME, organism-based; how it was run: as §3
[21] = biological target: T3, Sex hormone-binding globulin (Homo sapiens) (UniProt P04278); assay: Relative binding affinity against sex steroid binding protein (SBP)
T3 sequence (whole entry): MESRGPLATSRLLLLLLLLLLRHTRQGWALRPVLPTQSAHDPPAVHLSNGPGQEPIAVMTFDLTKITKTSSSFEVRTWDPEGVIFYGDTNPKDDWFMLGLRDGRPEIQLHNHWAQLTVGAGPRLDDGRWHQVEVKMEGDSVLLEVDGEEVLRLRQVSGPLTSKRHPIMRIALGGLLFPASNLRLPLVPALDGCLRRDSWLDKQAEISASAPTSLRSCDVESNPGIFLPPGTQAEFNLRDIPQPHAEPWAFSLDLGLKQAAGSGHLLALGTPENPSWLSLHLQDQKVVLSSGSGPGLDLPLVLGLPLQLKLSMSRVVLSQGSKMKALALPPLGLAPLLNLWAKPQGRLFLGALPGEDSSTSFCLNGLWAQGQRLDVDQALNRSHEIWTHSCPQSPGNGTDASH

[22] = system: Rattus norvegicus; assay: Tested in vivo for the biodistribution in rat uterus/blood after 3 hours following an intravenous dose of 50 microCi of drug in 10%ethanol saline; assay type: ADME, organism-based; how it was run: as §1
[23] = system: Rattus norvegicus; assay: Tested in vivo for the biodistribution in rat muscle after 3 hours following an intravenous dose of 50 microCi of drug in 10%ethanol saline; assay type: ADME, organism-based, Muscle tissue; how it was run: as §3
[24] = system: Rattus norvegicus; assay: Tested in vivo for the biodistribution in rat bone after 3 hours following an intravenous dose of 50 microCi of drug in 10%ethanol saline; assay type: ADME, organism-based, Bone element; how it was run: as §2
[25] = system: Rattus norvegicus; assay: Tested in vivo for the biodistribution in rat uterus at 1 hour after intravenous dose of 50 microCi of drug in 10%ethanol saline; assay type: ADME, organism-based; how it was run: as §1
[26] = system: Rattus norvegicus; assay: Tested in vivo for the biodistribution in rat muscle at 1 hour after intravenous dose of 50 microCi of drug in 10%ethanol saline; assay type: ADME, organism-based, Muscle tissue; how it was run: as §3
[27] = system: Rattus norvegicus; assay: Tested in vivo for the biodistribution in rat thymus at 1 hour after intravenous dose of 50 microCi of the drug and 15 ug of estradiol; assay type: ADME, organism-based; how it was run: as §3
[28] = system: Rattus norvegicus; assay: Tested in vivo for the biodistribution in rat uterus after 3 hours following an intravenous dose of 50 microCi of drug in 10%ethanol saline; assay type: ADME, organism-based; how it was run: as §3
[29] = biological target: T1, Estrogen receptor (Rattus norvegicus); remark: listed apart in the source
[30] = system: Rattus norvegicus; assay: Tested in vivo for the biodistribution in rat bone at 1 hour after intravenous dose of 50 microCi of the drug and 15 ug of estradiol; assay type: ADME, organism-based, Bone element
[31] = system: Rattus norvegicus; assay: Tested in vivo for the biodistribution in rat liver at 1 hour after intravenous dose of 50 microCi of drug in 10%ethanol saline; assay type: ADME, organism-based; how it was run: as §3
[32] = system: Rattus norvegicus; assay: Tested in vivo for the biodistribution in rat kidney at 1 hour after intravenous dose of 50 microCi of drug in 10%ethanol saline; assay type: ADME, organism-based; how it was run: as §2
[33] = system: Rattus norvegicus; assay: Tested in vivo for the biodistribution in rat ovaries at 1 hour after intravenous dose of 50 microCi of the drug and 15 ug of estradiol; assay type: ADME, organism-based, Female gonad; how it was run: as §3
[34] = system: Rattus norvegicus; assay: Tested in vivo for the biodistribution in rat bone at 1 hour after intravenous dose of 50 microCi of drug in 10%ethanol saline; assay type: ADME, organism-based, Bone element; how it was run: as §2
[35] = system: Rattus norvegicus; assay: Tested in vivo for the biodistribution in rat uterus/muscle after 3 hours following an intravenous dose of 50 microCi of drug in 10%ethanol saline; assay type: ADME, organism-based, Muscle tissue; how it was run: as §1
[36] = system: Rattus norvegicus; assay: Tested in vivo for the biodistribution in rat muscle at 1 hour after intravenous dose of 50 microCi of the drug and 15 ug of estradiol; assay type: ADME, organism-based, Muscle tissue; how it was run: as §3
[37] = system: Rattus norvegicus; assay: Tested in vivo for the biodistribution in rat liver at 1 hour after intravenous dose of 50 microCi of the drug and 15 u g of estradiol; assay type: ADME, organism-based; how it was run: as §3
[38] = (§4) Tested in vivo for the biodistribution in rat fat after 3 hours following an intravenous dose of 50 microCi of drug in 10%ethanol saline; design: species or system Adipose tissue; how it was run: as §2
[39] = system: Rattus norvegicus; assay: as §4; assay type: ADME, organism-based, Adipose tissue; how it was run: as §2

| Compound | Injected [1] [%] | Injected [3] [%] | NSB [4] | Injected [5] [%] | Injected [6] [%] | Injected [7] [%] | relative binding affinity (RBA) [8] | Injected [11] [%] | Injected [12] [%] | Injected [13] [%] | Injected [14] [%] | logP [16] | relative binding affinity (RBA) [21] | Injected [22] [%] | Injected [24] [%] | Injected [28] [%] | BSI [29] | Injected [31] [%] | Injected [32] [%] | Injected [33] [%] | other results |
| --- | --- | --- | --- | --- | --- | --- | --- | --- | --- | --- | --- | --- | --- | --- | --- | --- | --- | --- | --- | --- | --- |
| CO[C@H]1C[C@]2(C)[C@@H](O)[C@@H](F)C[C@H]2[C@@H]2CCc3cc(O)ccc3[C@H]21 | 0.338 | 0.117 | 0.39 | 1.409 | 0.429 | 0.184 | 0.062 | 0.671 | 0.148 | 0.516 | 2.466 | 2.35 | 0.087 | 43.47 | 0.646 | 4.813 | 34 | 1.178 | 0.946 | 0.417 | Injected (dose/g) [2]: 4.49%; Injected (dose/g) [9]: 3.73%; Injected (dose/g) [10]: 25.57%; Injected (dose/g) [15]: 0.579%; Injected (dose/g) [17]: 0.175%; Injected (dose/g) [18]: 41.7%; Injected (dose/g) [19]: 0.893%; Injected (dose/g) [20]: 0.391%; Injected (dose/g) [23]: 0.107%; Injected (dose/g) [25]: 6.12%; Injected (dose/g) [26]: 0.251%; Injected (dose/g) [27]: 0.135%; Injected (dose/g) [30]: 0.604%; Injected (dose/g) [34]: 0.515%; Injected [35]: 47.73%; Injected [36]: 0.149%; Injected [37]: 1.397%; Injected [38]: 0.402% |
| C#C[C@]1(O)[C@@H](F)C[C@H]2[C@@H]3CCc4cc(O)ccc4[C@H]3[C@@H](CC)C[C@@]21C | 2.174 | 0.144 | 2.43 | 3.115 | 1.03 | 0.227 | 0.147 | 0.88 | 0.264 | 3.375 | 3.934 | 4.12 | 11 | 64.53 | 1.606 | 9.09 | 189 | 4.023 | 1.886 | 1.712 | Injected [2]: 3.5%; Injected [9]: 4.03%; Injected [10]: 11.41%; Injected [15]: 0.709%; Injected [17]: 0.493%; Injected [18]: 33.61%; Injected [19]: 4.003%; Injected [20]: 0.815%; Injected [39]: 1.805%; Injected [23]: 0.382%; Injected [25]: 8.2%; Injected [26]: 0.725%; Injected [27]: 0.277%; Injected [30]: 1.037%; Injected [34]: 1.365%; Injected [35]: 23.55%; Injected [36]: 0.262%; Injected [37]: 3.888% |
